According to ChEMBL document CHEMBL1129055, “Synthesis, in vitro antiviral evaluation, and stability studies of bis(S-acyl-2-thioethyl) ester derivatives of 9-[2-(phosphonomethoxy)ethyl]adenine (PMEA) as potential PMEA prodrugs with improved oral bioavailability” (J Med Chem, 1996):

Tests used:
Vero [1] = test: (§1) Compound was tested for antiviral activity against the Vero cells infected with HSV-1.; type: functional; settings: Chlorocebus sabaeus
CEM-SS [2] = test: (§2) Compound was tested for antiviral activity against the CEM-SS cell lines infected with HIV-1.; type: functional, cell-based; settings: Homo sapiens
How it was run: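 CEM-SS cells infected with 100 TCID50 HIV-LAI for 30 min, unbound virus removed by two washes, then cultured 5 days with graded compound concentrations. Virus production quantified as reverse transcriptase activity in culture supernatant. EC50 derived from median effect plot of dose-effect data.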

MT4 [3] = test: (§3) Compound was tested for antiviral activity against the MT-4 cell lines infected with HIV-1.; type: functional, cell-based; settings: Homo sapiens
How it was run: (§4)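 MT-4 cells infected with 50 TCID50 HIV-1 IIIB for 30 min, washed twice, then cultured 5 days with graded compound concentrations. Protection from virus-induced cytopathogenicity read by MTT reduction to formazan. EC50 taken from median effect plot of dose-effect data.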

Vero [4] = test: as §1; type: functional, cell-based; settings: Chlorocebus sabaeus
How it was run: (§5)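 Confluent cells in MEM with 5% FBS infected with 100 CCID50 virus (HSV-1 strain F or HSV-2 strain G) for 1 h at 37 °C, then exposed to compound from 1 mM to 1 uM. Cytopathic effect scored daily. EC50 is the concentration that reduces CPE by 50% once CPE is complete in untreated infected controls.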

Vero [5] = test: Compound was tested for antiviral activity against the Vero cells infected with HSV-2; type: functional, cell-based; settings: Chlorocebus sabaeus; how it was run: as §5
MRC5 [6] = test: (§6) Compound was tested for antiviral activity against the MRC-5 cells infected with HSV-1.; type: functional; settings: Homo sapiens; how it was run: as §5
MRC5 [7] = test: as §6; type: functional, cell-based; settings: Homo sapiens; how it was run: as §5
MT4 [8] = test: as §3; type: functional; settings: Homo sapiens; how it was run: as §4
[9] = Partition coefficient (logP); type: physicochemical; settings: octanol/water
How it was run: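 Octanol/water partition coefficient (logP) determined by HPLC using a microscale method adapted from earlier work on nucleoside analogues.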

MRC5 [10] = test: Compound was tested for antiviral activity against the MRC-5 cells infected with HSV-2.; type: functional, cell-based; settings: Homo sapiens; how it was run: as §5
[11] = Percent decomposition in water at specified pH 7.2; settings: buffer
[12] = Half-life in culture medium.; type: ADME
CEM-SS [13] = test: as §2; type: functional; settings: Homo sapiens
[14] = Half-life in RPMI1640 medium.; type: ADME

Row | Structure (SMILES) | CC50 (Vero [1]) | EC50 (CEM-SS [2]) | EC50 (MT4 [3]) | EC50 (Vero [4]) | EC50 (Vero [5]) | CC50 (MRC5 [6]) | EC50 (MRC5 [7]) | CC50 (MT4 [8]) | logP ([9]; read-out: logP) | EC50 (MRC5 [10]) | percent decomposition [11] | half-life [12] | CC50 (CEM-SS [13]) | half-life [14] | logP [9]
1 | Nc1ncnc2c1ncn2CCOCP(=O)(OCCSSCCO)OCCSSCCO | > 100 µM | 2 µM | 6.9 µM | 22.3 µM | 27.4 µM | > 100 µM | 32.3 µM | 50 µM | 0.21 | 26.5 µM | 13.9% | 38.4 h | 67 µM | > 24 h | –
2 | CC(C)(C)C(=O)SCCOP(=O)(O)COCCn1cnc2c(N)ncnc21 | – | – | – | – | – | – | – | – | – | – | – | 230 h | – | – | –
3 | Nc1ncnc2c1ncn2CCOCP(=O)(O)O [ADEFOVIR] | > 100 µM | 0.42 µM | > 10 µM | 38.5 µM | 32.7 µM | > 100 µM | 29.7 µM | > 10 µM | – | 33.5 µM | – | – | > 10 µM | – | -4.11
4 | CC(C)C(=O)SCCOP(=O)(COCCn1cnc2c(N)ncnc21)OCCSC(=O)C(C)C | 23 µM | 0.09 µM | 0.51 µM | 1.35 µM | 1.14 µM | 30.2 µM | 1.69 µM | 3.8 µM | 2.31 | 1.2 µM | 1.6% | 8.3 h | 13 µM | – | –
5 | CC(=O)SCCOP(=O)(COCCn1cnc2c(N)ncnc21)OCCSC(C)=O | 126 µM | 0.1 µM | 1.1 µM | 14.2 µM | 10.2 µM | 148 µM | 12.6 µM | 7.6 µM | 0.32 | 8.9 µM | 4% | 3.7 h | 23 µM | > 24 h | –
6 | Nc1ncnc2c1ncn2CCOCP(=O)(O)OCCSC(=O)c1ccccc1 | – | – | – | – | – | – | – | – | – | – | – | 64.8 h | – | – | –
7 | CC(=O)SCCOP(=O)(O)COCCn1cnc2c(N)ncnc21 | – | – | – | – | – | – | – | – | – | – | – | 19.2 h | – | – | –
8 | CC(C)(C)C(=O)SCCOP(=O)(COCCn1cnc2c(N)ncnc21)OCCSC(=O)C(C)(C)C | 36.8 µM | 0.03 µM | 0.65 µM | 1.07 µM | 1.12 µM | 48.5 µM | 1.43 µM | 15 µM | 3.41 | 0.97 µM | 3% | 81.6 h | 5.8 µM | – | –
9 | Nc1ncnc2c1ncn2CCOCP(=O)(OCCSC(=O)c1ccccc1)OCCSC(=O)c1ccccc1 | 12.7 µM | 0.05 µM | 0.41 µM | 2.56 µM | 2.89 µM | 18.7 µM | 3.48 µM | 2.4 µM | 3.93 | 4.75 µM | 1.7% | 25.7 h | 3.9 µM | – | –
10 | CC(C)C(=O)SCCOP(=O)(O)COCCn1cnc2c(N)ncnc21 | – | – | – | – | – | – | – | – | – | – | – | 28.8 h | – | – | –
11 | CC(C)(C)C(=O)OCOP(=O)(COCCn1cnc2c(N)ncnc21)OCOC(=O)C(C)(C)C [ADEFOVIR DIPIVOXIL] | 22.6 µM | 0.04 µM | 0.08 µM | 0.87 µM | 1.15 µM | 15.7 µM | 1.23 µM | 0.74 µM | 2.48 | 0.91 µM | 32.7% | 5 h | 4.4 µM | 5 h | –
